Measured values reported in ChEMBL document CHEMBL4732230, “Design, synthesis, and biological evaluation of 4-benzoylamino-1H-pyrazole-3-carboxamide derivatives as potent CDK2 inhibitors” (Eur J Med Chem, 2021).

Columns and labels:
A2058 = test: Antiproliferative activity against human A2058 cells assessed as reduction in cell viability measured after 96 hrs by Celltiter-Glo luminescent assay; type: functional, cell-based; conditions: A2058, 96 h
Method in brief: (§1)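 Cells in DMEM (A2058, MRC5) or RPMI 1640 (MV4-11), each with 10% fetal bovine serum and 1% penicillin/streptomycin. Cells were plated in 96-well plates and exposed to serially concentrated compound for 96 h, with DMSO as control. Viability was read by CellTiter-Glo luminescence and IC50 derived.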

[1] = molecular target: Cyclin-dependent kinase 1/cyclin B1 (Homo sapiens, UniProt P06493); type: protein-complex assay
CDK2/Cyclin A2 = CDK2/Cyclin A2 (Homo sapiens, UniProt P24941); test: Inhibition of CDK2/cyclin A2 (unknown origin) using FAM-labeled peptide and ATP as substrate preincubated for 10 mins followed by substrate addition by mobility shift assay; type: protein-complex assay
MRC5 = test: Cytotoxicity against human MRC5 cells assessed as reduction in cell viability measured after 96 hrs by Celltiter-Glo luminescent assay; type: cell-based; conditions: MRC5, 96 h; method in brief: as §1
[2] = Cytotoxicity against human LX2 cells assessed as inhibition of cell growth at 100 uM measured after 96 hrs by Celltiter-Glo luminescent assay; type: cell-based
Method in brief: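 LX2 cells grown in DMEM with 10% fetal bovine serum and 1% penicillin/streptomycin, plated in 96-well plates. They were treated with compound at […] or DMSO control for 96 h. Viability was read by CellTiter-Glo luminescence and expressed as percent inhibition.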

MV4-11 = test: Antiproliferative activity against human MV4-11 cells assessed as reduction in cell viability measured after 96 hrs by Celltiter-Glo luminescent assay; type: functional, cell-based; conditions: MV4-11, 96 h; method in brief: as §1

Sequence of Cyclin-dependent kinase 1/cyclin B1 (P06493 whole entry): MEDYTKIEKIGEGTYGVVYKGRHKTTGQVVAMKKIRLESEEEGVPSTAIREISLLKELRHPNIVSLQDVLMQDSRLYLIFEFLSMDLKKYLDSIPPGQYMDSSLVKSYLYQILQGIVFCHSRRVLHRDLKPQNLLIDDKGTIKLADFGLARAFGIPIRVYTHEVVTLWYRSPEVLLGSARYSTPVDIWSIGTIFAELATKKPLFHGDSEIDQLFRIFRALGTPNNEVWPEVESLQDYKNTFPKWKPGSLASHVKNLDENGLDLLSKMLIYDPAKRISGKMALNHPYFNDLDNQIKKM
Sequence of Cyclin-dependent kinase 1/cyclin B1 (P14635 whole entry, further chain): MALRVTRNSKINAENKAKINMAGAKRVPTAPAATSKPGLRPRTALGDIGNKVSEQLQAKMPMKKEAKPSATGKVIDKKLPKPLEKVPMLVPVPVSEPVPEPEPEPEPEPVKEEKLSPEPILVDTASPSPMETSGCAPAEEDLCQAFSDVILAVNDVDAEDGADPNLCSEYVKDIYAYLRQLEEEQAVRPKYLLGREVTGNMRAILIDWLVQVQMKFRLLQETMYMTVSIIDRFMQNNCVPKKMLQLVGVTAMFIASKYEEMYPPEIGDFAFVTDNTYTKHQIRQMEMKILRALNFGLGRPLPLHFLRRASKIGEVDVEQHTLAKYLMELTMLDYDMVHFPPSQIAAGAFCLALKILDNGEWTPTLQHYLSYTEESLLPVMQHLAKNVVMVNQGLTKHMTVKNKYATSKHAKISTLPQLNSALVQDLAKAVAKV

Compound	IC50 (A2058) [nM]	IC50 [1] [nM]	IC50 (CDK2/Cyclin A2) [nM]	IC50 (MRC5) [nM]	inhibition at 96 h, 100 µM [2] [%]	IC50 (MV4-11) [nM]
NS(=O)(=O)c1ccc(Nc2nc(-c3cccc(-c4ccccc4)c3)c3nc[nH]c3n2)cc1	> 100000	> 200000	543	–	–	–
O=C(Nc1ccc(F)cc1)c1n[nH]cc1NC(=O)c1c(F)ccc(-c2cccnc2)c1F	2940	306	40	–	–	–
O=C(NCCCN1CCOCC1)c1cccc(-c2ccc(F)c(C(=O)Nc3c[nH]nc3C(=O)Nc3ccc(F)cc3)c2F)c1	650	723	73	–	–	–
O=C(NC1CCNCC1)c1n[nH]cc1NC(=O)c1c(Cl)cccc1Cl [AT-7519]	–	–	–	425	39.4	391
COC(=O)c1cccc(-c2ccc(F)c(C(=O)Nc3c[nH]nc3C(=O)Nc3ccc(F)cc3)c2F)c1	–	496	210	–	–	–
